Article PMC5616206 (Toxicology Reports, 2016)
“Also recorded” adds a separate entry of the source. Like-named read-outs stand apart in the source and are kept apart here.

Assays:
[1] = Pharmacokinetics of S9229 in rats, single iv or oral dose; type: in vivo, Sprague-Dawley rats; conditions: for AUC(0-t) / Cmax / Tmax / Vd / clearance / half-life / bioavailability: Sprague-Dawley, rat, plasma; for AUC0-24hr Ratio / Cmax Ratio: vs 10 mg/kg dose
How it was run: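 Sprague-Dawley rats, 4/sex, received a 1 mg/kg bw IV bolus in 1% ethanol in saline, with tail-vein sampling from 2 min to 8 h. Oral groups (3/sex/group) were gavaged once with 10, 30 or 100 mg/kg bw in 1% methylcellulose and sampled from 15 min to 24 h. Plasma was assayed for parent and metabolites.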

[2] = In vitro metabolism by rat liver microsomes; type: in vitro ADME, Sprague-Dawley rat; conditions: S9229 incubation, relative to S9229 at time = 0
[3] = Toxicokinetics of S9229 in the 28-day rat study; type: in vivo, Sprague-Dawley rats; conditions: for AUC0-24hr Ratio / Cmax Ratio: vs 10 mg/kg dose; for AUC(0-t) / Cmax / Tmax / half-life: rat, plasma, po; for AUC(0-t): AUC0-24hr
[4] = In vivo metabolism of S9229 in rats; design: species or system Sprague-Dawley rats; conditions: rat plasma, 1 h time point, 100 mg/kg bw oral
[5] = In vitro metabolism by human liver microsomes; type: in vitro ADME; conditions: S9229 incubation, relative to S9229 at time = 0
[6] = tested on: Male and Female Hsd:ICR (CD-1) mice, bone marrow PCEs; assay: In vivo micronucleus assay in mice, S9229
How it was run: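 Hsd:ICR (CD-1) mice were gavaged once with the test compound suspended in 1% methylcellulose (20 mL/kg) in both the range-finding and definitive phases. The definitive phase used 0, 500, 624, 1352 and 2000 mg/kg bw, 5/sex/group, with bone marrow sampled at 24 h. Additional vehicle, 1352 and 2000 groups were sampled at 48 h. Femoral marrow smears were stained with acridine orange and scored for mnPCEs and PCE/TE ratio. Cyclophosphamide 50 mg/kg was the positive control.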

[7] = tested on: Primary human lymphocytes; conditions: for dose with substantial toxicity (at least 50% reduction in mitotic index): preliminary toxicity test
[8] = oral gavage 10 mg/kg bw, female
[9] = oral gavage 30 mg/kg bw, female
[10] = oral gavage 100 mg/kg bw, female
[11] = female, Sprague-Dawley (Crl:CD(SD)), 10 mg/kg, Day 1, 10 mg/kg bw, F
[12] = female, Sprague-Dawley (Crl:CD(SD)), 30 mg/kg, Day 1, 30 mg/kg bw, F
[13] = female, Sprague-Dawley (Crl:CD(SD)), 100 mg/kg, Day 1, 100 mg/kg bw, F
[14] = female, Sprague-Dawley (Crl:CD(SD)), 100 mg/kg, Day 28, 100 mg/kg bw, F
[15] = female, Sprague-Dawley [Crl:CD(SD)], 10 mg/kg, Day 28, 10 mg/kg bw, F
[16] = female, Sprague-Dawley [Crl:CD(SD)], 30 mg/kg, Day 28, 30 mg/kg bw, F
[17] = male, Sprague-Dawley (Crl:CD(SD)), 10 mg/kg, Day 1, 10 mg/kg bw, M
[18] = male, Sprague-Dawley (Crl:CD(SD)), 10 mg/kg, Day 28, 10 mg/kg bw, M
[19] = male, Sprague-Dawley (Crl:CD(SD)), 30 mg/kg, Day 1, 30 mg/kg bw, M
[20] = male, Sprague-Dawley (Crl:CD(SD)), 100 mg/kg, Day 1, 100 mg/kg bw, M
[21] = male, Sprague-Dawley (Crl:CD(SD)), 100 mg/kg, Day 28, 100 mg/kg bw, M
[22] = male, Sprague-Dawley [Crl:CD(SD)], 30 mg/kg, Day 28, 30 mg/kg bw, M

## COC[C@@H](CC(C)C)NC(=O)c1ccc(C)c(C)c1 [S9229, (R)-N-(1-methoxy-4-methylpentan-2-yl)-3,4-dimethylbenzamide]
[1]; female, iv, 1 mg/kg
  AUC(0-t): 1730 ± 376 ng·h/mL
  Cmax: 3940 ± 1070 ng/mL
  Tmax: 0.03 h
  Vd: 2.82 L/kg
  clearance: 7.9 mL/min/kg
  half-life: 4.33 ± 1.65 h
[1]; female, po
  bioavailability: 0.09 to 0.1%
[1]; female, po, 10 mg/kg
  AUC(0-t): 15.2 ± 11.2 ng·h/mL
  Cmax: 10.5 ± 13.9 ng/mL
  Tmax: 0.25 h
  bioavailability: 0.09%
  half-life: 0.96 ± 0.3 h
[1]; female, po, 30 mg/kg
  AUC(0-t): 49.5 ± 31.7 ng·h/mL
  Cmax: 55.4 ± 43.9 ng/mL
  Tmax: 0.25 h
  bioavailability: 0.1%
  half-life: 1.82 ± 2.12 h
[1]; female, po, 100 mg/kg
  AUC(0-t): 175 ± 169 ng·h/mL
  Cmax: 102 ± 124 ng/mL
  Tmax: 1.67 h
  bioavailability: 0.1%
  half-life: 1.03 ± 0.32 h
[1]; iv 1 mg/kg
  ratio of female/male AUC0-24hr: 1.02
  ratio of female/male Cmax: 1.08
[1]; iv, females
  CL as % of hepatic blood flow: 14.4%
[1]; iv, males
  CL as % of hepatic blood flow: 13.9%
[1]; male, iv, 1 mg/kg
  AUC(0-t): 1690 ± 416 ng·h/mL
  Cmax: 3650 ± 1180 ng/mL
  Tmax: 0.03 h
  Vd: 3.47 L/kg
  clearance: 7.65 mL/min/kg
  half-life: 5.38 ± 2.16 h
[1]; male, po
  bioavailability: 0.04 to 0.1%
[1]; male, po, 10 mg/kg
  AUC(0-t): 11.3 ± 10 ng·h/mL
  Cmax: 19.4 ± 24 ng/mL
  Tmax: 0.25 h
  bioavailability: 0.07%
  half-life: 1.38 ± 1.28 h
[1]; male, po, 30 mg/kg
  AUC(0-t): 20.6 ± 3.7 ng·h/mL
  Cmax: 11.9 ± 0.6 ng/mL
  Tmax: 0.25 h
  bioavailability: 0.04%
  half-life: 1.78 ± 0.69 h
[1]; male, po, 100 mg/kg
  AUC(0-t): 175 ± 57.8 ng·h/mL
  Cmax: 52.3 ± 12 ng/mL
  Tmax: 0.83 h
  bioavailability: 0.1%
  half-life: 2.24 ± 1.09 h
[1]; [8]
  AUC0-24hr Ratio: 1
  Cmax Ratio: 1
[1]; oral gavage 10 mg/kg bw, male
  AUC0-24hr Ratio: 1
  Cmax Ratio: 1
[1]; [9]
  AUC0-24hr Ratio: 3.26
  Cmax Ratio: 5.28
[1]; oral gavage 30 mg/kg bw, male
  AUC0-24hr Ratio: 1.82
  Cmax Ratio: 0.61
[1]; [10]
  AUC0-24hr Ratio: 11.5
  Cmax Ratio: 9.68
[1]; oral gavage 100 mg/kg bw, male
  AUC0-24hr Ratio: 15.5
  Cmax Ratio: 2.70
[2]; 10 min
  % MS (EIC) Peak Area: 36.4%
[2]; 20 min
  % MS (EIC) Peak Area: 1.93%
[3]; Day 1, 10 mg/kg bw, F
  AUC0-24hr Ratio: 1
  Cmax Ratio: 1
[3]; Day 1, 10 mg/kg bw, M
  AUC0-24hr Ratio: 1
  Cmax Ratio: 1
[3]; Day 1, 30 mg/kg bw, F
  AUC0-24hr Ratio: 1.11
  Cmax Ratio: 0.55
[3]; Day 1, 30 mg/kg bw, M
  AUC0-24hr Ratio: 6.62
  Cmax Ratio: 7.06
[3]; Day 1, 100 mg/kg bw, F
  AUC0-24hr Ratio: 23.4
  Cmax Ratio: 22.8
[3]; Day 1, 100 mg/kg bw, M
  AUC0-24hr Ratio: 48.3
  Cmax Ratio: 61.8
[3]; Day 28, 10 mg/kg bw, F
  AUC0-24hr Ratio: 1
  Cmax Ratio: 1
[3]; Day 28, 10 mg/kg bw, M
  AUC0-24hr Ratio: 1
  Cmax Ratio: 1
[3]; Day 28, 30 mg/kg bw, F
  AUC0-24hr Ratio: 6.90
  Cmax Ratio: 4.85
[3]; Day 28, 30 mg/kg bw, M
  AUC0-24hr Ratio: 10.4
  Cmax Ratio: 5.67
[3]; Day 28, 100 mg/kg bw, F
  AUC0-24hr Ratio: 68.6
  Cmax Ratio: 57.2
[3]; Day 28, 100 mg/kg bw, M
  AUC0-24hr Ratio: 71.1
  Cmax Ratio: 33.6
[3]; [11]
  AUC(0-t): 11.4 ± 11.1 ng·h/mL
  Cmax: 15.6 ± 17 ng/mL
  Tmax: 0.5 h
[3]; [12]
  AUC(0-t): 12.6 ± 2.8 ng·h/mL
  Cmax: 8.6 ± 2.6 ng/mL
  Tmax: 0.5 h
[3]; female, Sprague-Dawley (Crl:CD(SD)), 30 mg/kg, Day 28, 30 mg/kg bw, F
  Tmax: 1 h
[3]; female, Sprague-Dawley (Crl:CD(SD)), 30 mg/kg, t1/2, Day 1, 30 mg/kg bw, F
  half-life: 0.95 ± 0.48 h
[3]; female, Sprague-Dawley (Crl:CD(SD)), 30 mg/kg, t1/2, Day 28, 30 mg/kg bw, F
  half-life: 2.16 ± 1.3 h
[3]; [13]
  AUC(0-t): 267 ± 174 ng·h/mL
  Cmax: 356 ± 256 ng/mL
  Tmax: 0.5 h
[3]; [14]
  AUC(0-t): 144 ± 45.1 ng·h/mL
  Cmax: 74.4 ± 31.7 ng/mL
  Tmax: 1 h
[3]; female, Sprague-Dawley (Crl:CD(SD)), 100 mg/kg, t1/2, Day 1, 100 mg/kg bw, F
  half-life: 0.97 ± 0.36 h
[3]; female, Sprague-Dawley (Crl:CD(SD)), 100 mg/kg, t1/2, Day 28, 100 mg/kg bw, F
  half-life: 0.98 ± 0.1 h
[3]; [15]
  AUC(0-t): 2.1 ± 1.9 ng·h/mL
  Cmax: 1.3 ± 1.3 ng/mL
  Tmax: 1 h
[3]; [16]
  AUC(0-t): 14.5 ± 4.3 ng·h/mL
  Cmax: 6.3 ± 3.2 ng/mL
[3]; [17]
  AUC(0-t): 3.9 ± 0.8 ng·h/mL
  Cmax: 3.2 ± 1.3 ng/mL
  Tmax: 0.5 h
[3]; [18]
  AUC(0-t): 1.5 ± 0.6 ng·h/mL
  Cmax: 1.2 ± 0.3 ng/mL
  Tmax: 1.67 h
[3]; male, Sprague-Dawley (Crl:CD(SD)), 10 mg/kg, t1/2, Day 1, 10 mg/kg bw, M
  half-life: 0.9 ± 0.23 h
[3]; [19]
  AUC(0-t): 25.8 ± 4.3 ng·h/mL
  Cmax: 22.6 ± 10.5 ng/mL
  Tmax: 0.5 h
[3]; male, Sprague-Dawley (Crl:CD(SD)), 30 mg/kg, t1/2, Day 1, 30 mg/kg bw, M
  half-life: 1.16 ± 0.46 h
[3]; [20]
  AUC(0-t): 188 ± 78.8 ng·h/mL
  Cmax: 198 ± 98.5 ng/mL
  Tmax: 0.5 h
[3]; [21]
  AUC(0-t): 107 ± 41.6 ng·h/mL
  Cmax: 40.3 ± 20.5 ng/mL
  Tmax: 1 h
[3]; male, Sprague-Dawley (Crl:CD(SD)), 100 mg/kg, t1/2, Day 1, 100 mg/kg bw, M
  half-life: 1.04 ± 0.04 h
[3]; male, Sprague-Dawley (Crl:CD(SD)), 100 mg/kg, t1/2, Day 28, 100 mg/kg bw, M
  half-life: 1.39 ± 0.28 h
[3]; [22]
  AUC(0-t): 15.6 ± 2.7 ng·h/mL
  Cmax: 6.8 ± 2.3 ng/mL
  Tmax: 1 h
[3]; male, Sprague-Dawley [Crl:CD(SD)], 30 mg/kg, t1/2, Day 28, 30 mg/kg bw, M
  half-life: 1.42 ± 0.28 h
[4]
  parent compound as % of the total peak area: less than 1%
[5]; 10 min
  % MS (EIC) Peak Area: 86.9%
[5]; 20 min
  % MS (EIC) Peak Area: 70.6%
[5]; 60 min
  % MS (EIC) Peak Area: ~22.6%
[6]; 500, 624, 1352, 2000 mg/kg bw (oral)
  Micronucleus formation (in vivo), Result: neither clastogenic nor aneugenic; also recorded: Negative
[6]; preliminary dose range finding, oral, male and female mice
  well tolerated highest dose tested: 2000 mg/kg bw
[7]; beginning of the treatment period
  dose levels with visible precipitate in treatment medium: ≥ 322 µg/mL
[7]; non-activated 20-h exposure
  dose with substantial toxicity (at least 50% reduction in mitotic index): ≥ 263 µg/mL
[7]; non-activated and S9-activated 4-h exposure
  dose with substantial toxicity (at least 50% reduction in mitotic index): ≥ 789 µg/mL
